Data: ChEMBL document CHEMBL1137383, “New efficient substrates for semicarbazide-sensitive amine oxidase/VAP-1 enzyme: analysis by SARs and computational docking” (J Med Chem, 2006)
The source made the active and inactive calls. No cut-off for these calls is given here.

Legend:
[1] = molecular target: T1, Amine oxidase [copper-containing] 3 (Homo sapiens) (UniProt Q16853); assay: Activity of human SSAO measured as hydrogen peroxide production at 1 mM relative to benzylamine oxidation; type: functional
T1 sequence (whole entry): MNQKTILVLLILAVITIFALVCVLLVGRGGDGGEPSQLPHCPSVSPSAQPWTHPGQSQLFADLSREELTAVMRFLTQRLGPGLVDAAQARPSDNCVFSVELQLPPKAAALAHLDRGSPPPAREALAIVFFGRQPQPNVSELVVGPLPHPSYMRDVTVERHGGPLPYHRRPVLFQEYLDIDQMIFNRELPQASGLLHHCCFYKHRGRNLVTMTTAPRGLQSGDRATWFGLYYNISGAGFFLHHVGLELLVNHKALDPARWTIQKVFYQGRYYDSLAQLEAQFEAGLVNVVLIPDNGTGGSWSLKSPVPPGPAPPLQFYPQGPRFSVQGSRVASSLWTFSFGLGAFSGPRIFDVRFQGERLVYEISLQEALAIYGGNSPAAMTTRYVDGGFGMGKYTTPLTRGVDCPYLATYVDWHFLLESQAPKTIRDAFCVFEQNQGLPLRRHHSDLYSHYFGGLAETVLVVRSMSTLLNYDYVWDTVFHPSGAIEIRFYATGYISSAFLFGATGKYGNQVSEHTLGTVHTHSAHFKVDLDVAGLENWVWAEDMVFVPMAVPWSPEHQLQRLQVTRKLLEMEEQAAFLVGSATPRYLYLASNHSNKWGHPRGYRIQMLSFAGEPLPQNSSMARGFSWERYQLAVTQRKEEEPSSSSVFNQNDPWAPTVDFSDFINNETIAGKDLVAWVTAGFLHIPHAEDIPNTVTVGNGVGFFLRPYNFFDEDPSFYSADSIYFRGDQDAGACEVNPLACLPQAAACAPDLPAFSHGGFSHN
Outline: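 Human recombinant VAP-1 (0.1 µg protein/assay) in 0.2 mol/L phosphate buffer pH 7.4, 50 min at 37 °C; amine at 1 mM added with HRP/Amplex Red mix. H2O2 fluorescence (ex 545/em 590) read every 5 min, quantified against H2O2 standard curve; semicarbazide-preincubated (250 µM, 20 min) background subtracted. Mean percentage relative to benzylamine-derived H2O2.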

[2] = molecular target: T2, Amine oxidase [copper-containing] 3 (Mus musculus) (UniProt O70423); assay: Activity of mouse SSAO measured as hydrogen peroxide production at 100 uM relative to benzylamine oxidation; type: functional
T2 sequence (whole entry): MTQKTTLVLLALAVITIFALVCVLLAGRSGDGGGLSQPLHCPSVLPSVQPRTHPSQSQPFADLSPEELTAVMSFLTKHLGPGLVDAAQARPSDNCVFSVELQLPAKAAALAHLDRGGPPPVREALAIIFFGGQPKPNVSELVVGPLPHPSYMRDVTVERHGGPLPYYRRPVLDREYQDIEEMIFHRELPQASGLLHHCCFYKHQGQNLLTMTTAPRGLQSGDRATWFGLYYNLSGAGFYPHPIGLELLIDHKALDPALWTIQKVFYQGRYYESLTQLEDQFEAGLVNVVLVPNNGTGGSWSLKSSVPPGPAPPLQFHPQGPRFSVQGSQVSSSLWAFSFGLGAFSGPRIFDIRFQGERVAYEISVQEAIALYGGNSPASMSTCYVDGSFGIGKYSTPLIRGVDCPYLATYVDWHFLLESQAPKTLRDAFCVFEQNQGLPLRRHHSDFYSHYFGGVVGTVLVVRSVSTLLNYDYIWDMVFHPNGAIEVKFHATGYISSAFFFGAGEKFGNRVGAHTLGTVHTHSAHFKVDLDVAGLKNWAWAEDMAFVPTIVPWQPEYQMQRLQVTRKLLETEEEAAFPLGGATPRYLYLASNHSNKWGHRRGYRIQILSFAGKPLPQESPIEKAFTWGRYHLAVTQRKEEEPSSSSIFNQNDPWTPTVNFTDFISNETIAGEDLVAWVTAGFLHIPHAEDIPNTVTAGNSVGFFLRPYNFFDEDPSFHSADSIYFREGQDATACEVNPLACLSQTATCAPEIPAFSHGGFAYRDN
Outline: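 Mouse adipose tissue membranes (Swiss mice, 1 µg protein/assay) in 0.2 mol/L phosphate buffer pH 7.4, 50 min at 37 °C; amine at 100 µM added with HRP/Amplex Red. H2O2 fluorescence (ex 545/em 590) vs H2O2 standard curve, minus 250 µM semicarbazide (20 min preincubation) background. Mean percentage relative to benzylamine-derived H2O2.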

[3] = tested on: Adipocyte; assay: Stimulation of glucose transport in mouse adipocytes at 0.1 mM in presence of sodium orthovanadate; type: functional, cell-based
Outline: (§1)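 Adipocytes from internal fat pads of male Swiss mice (30-35 g), collagenase-isolated, incubated 45 min at 37 °C with amine ± 1 mM sodium orthovanadate (± 1 mM semicarbazide); then 2-deoxy-D-[3H]glucose (0.1 mM final) uptake over 10 min. Two experiments in triplicate, mean ± SEM.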

[4] = tested on: Adipocyte; assay: Stimulation of glucose transport in mouse adipocytes at 1 mM in presence of sodium orthovanadate; type: functional, cell-based; outline: as §1

Row | SMILES | Activity [1] [%] | Activity [2] [%] | Activity [3] | Activity [4]
1 | CCCCc1ccc(CN)cc1 | 5 | 24 | – | –
2 | NCc1ccccc1F | 1.3 | 44 | – | –
3 | COc1cccc2[nH]cc(CCN)c12 | 0 | 5.54 | – | –
4 | NCc1ccc(-c2ccccc2)cc1 | 0 | 3.77 | – | –
5 | Cc1ccc(CN)cc1 | 0 | 0 | – | –
6 | NCCCCc1ccccc1 | 166 | 71 | Active | Active
7 | NCc1cccc(CNC(=O)c2ccc(Br)cc2)c1 | 16 | 46 | – | –
8 | COc1ccc(CN)c2ccccc12 | 0.7 | 0 | – | –
9 | COc1ccc(O)c(CN)c1 | 0 | 0 | – | –
10 | NCc1ccc(OC(F)(F)F)cc1OC(F)(F)F | 0 | 0 | – | –
11 | NCc1ccccc1 | 100 | 100 | Active | Active
12 | COc1cc(CN)cc(OC)c1 | 0 | 0.75 | – | –
13 | Cc1ccc(CN)cc1F | 88 | 133 | – | –
14 | NCc1ccc(C(=O)NCc2cccc(CN)c2)cc1 | 17 | 12 | – | –
15 | NCc1ccc(F)cc1 | 134 | 127 | – | –
16 | NCc1cccc(CNC(=O)c2ccc(O)cc2O)c1 | 0 | 0 | – | –
17 | CC(=O)NCc1cccc(CN)c1 | 3 | 16 | – | –
18 | CC(C)(C)c1ccc(CN)cc1 | 0 | 1 | – | –
19 | NCc1ccc(CN)cc1 | 0 | 0 | – | –
20 | NCc1cccc(CNC(=O)c2ccc(O)cc2)c1 | 5 | 26 | – | –
21 | NCc1cccc(CN)c1 | 0 | 0 | – | –
22 | NCCCc1ccccc1 | 44 | 40 | – | –
23 | NCc1ccc(OC(F)(F)F)cc1 | 0 | 66.2 | – | –

Row | SMILES | Activity [1] [%] | Activity [2] [%] | Activity [3] | Activity [4]
24 | NCc1ccc(O)c(Br)c1 | 0 | 0 | – | –
25 | NCc1ccc(C(=O)O)cc1 | 0 | 4.06 | – | –
26 | CC(=O)N[C@H](C(=O)NCc1cccc(CN)c1)c1ccccc1 | 2 | 13 | – | –
27 | CCc1ccc(CN)cc1 | 14 | 26 | – | –
28 | NCc1cccc([N+](=O)[O-])c1O | 0.11 | 5.47 | – | –
29 | CCC(=O)NCc1cccc(CN)c1 | 4 | 27 | – | –
30 | NCCc1ccc(F)cc1 | 35 | 18 | – | –
31 | CC(C)c1ccc(CN)cc1 | 0 | 0 | – | –
32 | NCc1cccc(CNC(=O)c2ccccc2)c1 | 17 | 58 | – | –
33 | NCc1ccc(OCc2ccccc2)cc1 | 0 | 0 | – | –
34 | COc1ccc(CCN)cc1OC | 0 | 3.8 | – | –
35 | COc1cc(F)cc(CN)c1 | 2.53 | 4.86 | – | –
36 | Cc1ccc(S(=O)(=O)NCc2cccc(CN)c2)cc1 | 12 | 14 | – | –
37 | NCCc1ccccc1 | 21 | 19 | – | –
38 | NCc1cccc(CNC(=O)CI)c1 | 38 | 61 | – | –
39 | NCCOc1ccccc1 | 17.9 | 14.6 | – | –
40 | NCc1ccc(C(F)(F)F)cc1 | 4 | 35 | – | –
41 | NCCc1ccc(O)c(O)c1 | 0 | 0 | – | –
42 | CC(N)c1cccc2ccccc12 (centres undefined) | 11 | 0 | – | –
43 | COc1ccc(CN)cc1 | 0 | 4.56 | – | –
44 | C=CCOC(=O)NCc1cccc(CN)c1 | 21 | 49 | – | –
45 | NCc1c(O)ccc2ccccc12 | 0 | 0 | – | –
